Experimental data of several laboratories.
Each line is one published result; the experiments were not run side by side.
Target: Voltage-gated inwardly rectifying potassium channel KCNH2 (KCNH2, Homo sapiens, UniProt Q12809)

`O=C(Cc1ccc(F)c(C(F)F)c1)N1CCN(c2ccc3nncn3n2)CC1` gave an inhibition of 38% (ligand displacement; radioligand; 30 µM).
With `CCN(CC)CCNC(=O)C1CCN(c2ccc3nnc(-c4cccc(C)c4)n3n2)CC1` the inhibition was 58% (ion current; inhibitor; patch clamp; HEK293; 10 µM).
`Cc1nc2cnc(N)c(C#Cc3cncc(C(=O)Nc4ccc(CN5CCN(C)CC5)c(C(F)(F)F)c4)c3)c2nc1C` gave an IC50 of 2.4 µM (ion current; inhibitor).
For `CCc1cc(O)ccc1-c1ccc2c(-c3nc4c([nH]3)CN(C(C)C)[C@H](C(=O)N3CC(N(C)C)C3)C4)n[nH]c2c1`, the inhibition was < 5% (ion current; inhibitor; 13 µM).
With `CCN(Cc1ccccc1C(F)(F)F)C(=O)C1CCN(S(=O)(=O)c2ccc3[nH]ncc3c2)CC1` the inhibition was 18% (ligand displacement; radioligand; 10 µM).
The inhibition of `O=C(Cc1ccc(F)c(CF)c1)N1CCN(c2ccc3nncn3n2)CC1` is reported as 23% (ligand displacement; radioligand; 30 µM).
The IC50 of `COc1ncc(C)c(-c2ccc3c(c2)[nH]c(=O)c2cnn([C@H]4CCOC4)c23)c1C` is reported as 4 µM (ion current; inhibitor).
With `CNC(=O)[C@@]12C[C@@H]1[C@@H](n1cnc3c(NCCc4ccc(O)c(OC)c4)nc(C#Cc4ccc(Br)s4)nc31)[C@H](O)[C@@H]2O` the inhibition was > 50% (ion current; inhibitor; 10 µM).
`N=c1n(CCN2CCCCC2)c2ccccc2n1CC(O)c1cccc(Br)c1` (centres unmarked) gave an inhibition of 99% (ion current; inhibitor; patch clamp; HEK293; 10 µM).
For `Ic1cccc2cnccc12`, the inhibition was 31% (ligand displacement; radioligand; 10 µM).
`CNC(=O)[C@@]12C[C@@H]1[C@@H](n1cnc3c(NCCc4ccc(OC)c(OC)c4)nc(C#Cc4ccc(Cl)s4)nc31)[C@H](O)[C@@H]2O` gave an inhibition of > 50% (ion current; inhibitor; 10 µM).
